Measurements as given in the EternaBench riboswitch data.

Tested on: MS2 coat protein
Experiment: apparent Kd, MS2 coat protein; higher = weaker binding; RNA-MaP array; FMN 200 µM where present
Summary of the method: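 Designs on Illumina sequencing-chip clusters, transcribed by stalled E. coli RNA polymerase, were exposed to SNAP-549-labelled MS2 coat protein in doubling steps from 0.7 or 1.5 nM up to 3 µM, without and then with constant ligand. The buffer held 100 mM Tris-HCl pH 7.5, 80 mM KCl, 4 mM MgCl2, BSA, DTT, yeast tRNA and Tween-20. Apparent Kd values are medians of filtered per-cluster binding-curve fits to green signal normalised to red-channel RNA signal and control-cluster median Fmax.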

[1] = designed as: ON switch for flavin mononucleotide, no ligand
[2] = ligand present: flavin mononucleotide, designed as: ON switch for flavin mononucleotide
[3] = designed as: OFF switch for flavin mononucleotide, no ligand
[4] = ligand present: flavin mononucleotide, designed as: OFF switch for flavin mononucleotide

| Sequence | apparent Kd [1] [nM] | apparent Kd [2] [nM] | apparent Kd [3] [nM] | apparent Kd [4] [nM] |
| --- | --- | --- | --- | --- |
| GGACGUCACAUUAACAUGAGGAUCACCCAUGUCAAAAGACAUGAGGAUAUGCAUCCUAAUUGGAUGCAGAAGGCAUGGACGUCC | 449 | 35 |  |  |
| UCGUAUACACAAGGAUAUCAAUGGUUUGUAGAUCCUACAUGAGGAUCACCCAUGUUUUUAUAUUGUGAGAAGGUGUAGUGUCUU | 620 | 564 |  |  |
| AUCCGGCGUGUAGGAUAUGGAAAAGAUAAGGAUCCAGAAGGACAUGAGGAUCACCCAUGUACAUGUAAACAGUCAUCACCGGAA |  |  | 35.3 | 50.9 |
| UUACUACAUGAGGAUCACCCAUGUCAGGAUAUUGUCUAUACUUUGGAAUAUGUGUCGACAAGAAGGGACUAUAU |  |  | 23.5 | 39.9 |
| CCAUAGUACAAUUUAGAUCUACAUGAGGAUCACCCAUGUACUGAGGAUAUCAGCUCGAAUAGAGCUGAGAAGGCAGAAUUAAUU | 132 | 59.2 |  |  |
| UCGUUGUCAGGAUAUCGUUAAUUUAAUUGUUUGUAUUAGUUCGAGAAGGGACAUGAGGAUCACCCAUGUUUGCU |  |  | 31 | 86.8 |
| UGUGUCAUCGAGAAGGCCUCAACAUGAGGAUCACCCAUGUUGUAAUAUGGGAGGAUAUCGAUGAUACAGCUACGUUUCGUAGCG | 19.8 | 5.56 |  |  |
| GGUCUAGGCGAAGGAUAUCCGUCGCGAGAUACUGGAGAAGGUCGCCUUGAUACAUGAGGAUCACCCAUGUGGCGGGUGAACCAA |  |  | 98.5 | 19.3 |
| GCUUCCCAUGUGAGGAUAUGUAGGGUUAACCCGAGGCAGAAGGCACAUGAGGAUCACCCAUGUUAAAACUUCUA |  |  | 29 | 60.6 |
| GUCAGCUCGUGAGGAUAUACAACACUGCUUCGGCGGUGUAUUAAGAUCACAUGAGGAUCACCCAUGUAGAAGGCACGAGCUGAU |  |  | 13.1 | 249 |
| GCCUCAUAGUAGAAGGGACUUAUACAGUAAUGUUUUUAGUGUAAAUAACAUGAGGAUCACCCAUGUCAGGAUAUACUAAGAGGC |  |  | 9.24 | 12.1 |
| GUAAAUCAUGUAGGAUAUGCAUGGCGAAGCUACGCAGAAGGACAUGAGGAUCACCCAUGUCUGUCCGUCUGCGAACAGACGGAC |  |  | 23.4 | 174 |
| AAUCGCGGUCGAAAGCGGUUGCAUGAGGAUAUCCUGAGACAUGAGGAUCACCCAUGUAGACUGCAGGAGAAGGCAUGGAAAGAA | 244 | 21.1 |  |  |
| UCCGGGUGCCAGAAGGGAGAUGGUUCGGAGGUCUCAGGAUAUGGCACAUGAGGAUCACCCAUGUGUUUACGUAAUUACAUGAGA |  |  | 20.9 | 21.6 |
| GCCUUACCGGUCAGGAUAUACACCCGUCACUCCUUGUAGAAGGGACAUGAGGAUCACCCAUGUACAUUACAUUC |  |  | 27.2 | 26.8 |
| ACAUGAGGAUCACCCAUGUAGAUACUAGAAGGGUAAGACUAGUAGUUACAUGACGACCAAGCAUUACAGGAUAUAGGAAUUGGA | 81.2 | 39.2 |  |  |
| UGGUACUAGGUAGGAUAUGGGAAGAUACAUGAGGAUCACCCAUGUUUAAGAAUGCCGAGAGGCAACUAGAAGGCCCUAGUACCU | 652 | 78.9 |  |  |
| UUCGUGUGACAGAAGGGUCUUUCAGGCUGGGAGGCAGGAUAUGUGACAUGAGGAUCACCCAUGUUGGUAUCGUCUGUGUGUACG |  |  | 6.7 | 14.6 |
| CCGGUUUAGGAGGAUAUAGGAGUCGAUAGACACCUAGAAGGCCUAACAUGAGGAUCACCCAUGUGACCUACCGG |  |  | 51.1 | 177 |
| GGAACCGCUCAGAAGGACAUGAGGAUCACCCAUGUAGGAUAUGACUCGGUCUUUACGUGGCGCCCUGCAUCAUCGUUAUCUGCU | 165 | 23.1 |  |  |
| UCAGGCUUCGAGAAGGACAUGAGGAUCACCCAUGUUAAUUUGAAGCAGCCGUGAGGCUGCAUCAUGUAGGAUAUCGGAGUCUGC |  |  | 6.17 | 10.2 |
| GUAGCAUACAGAGGAUAUCUUUACCGGAAACGGACAUGAGGAUCACCCAUGUGGCGAAAGCCUAGGGAGAAGGCUGAAUGCUAC | 11.6 | 12.3 |  |  |
| GGUGCGUUUGUGAGGAUAUGCUGGUCCUUGGUUCCGCAGAAGGCACAUGAGGAUCACCCAUGUGGUGUCGUACC |  |  | 195 | 373 |
| UUGGACGUCGUGGGAUAUGUAGGAUAUUCCUACAUGAGGAUCACCCAUGUUGACAUGGAAGAAGGACAGAAGGACGAUGUCCAU | 152 | 5.55 |  |  |
| AUGUAGUAAGGAUAUAGAAAGAAGGAGUAAGAUAGAGAGUUCUAGAAGGUACAUGAGGAUCACCCAUGUUGGAG |  |  | 29 | 26.4 |
| AAGUUUUUACAAGGAUAUCAGUUGUUUAUAAAUUAAACAUGAGGAUCACCCAUGUAACAAAGGAGUGAGAAGGUGUGAUGGAAA | 545 | 283 |  |  |
| CUGGGCGGUUUGCCCACACUGUCACAGGAUAUGCCCAAAACAUGAGGAUCACCCAUGUCAAAUACGCAGAAGGGUGAUCGGAAC | 107 | 62.5 |  |  |
| AUUUCGACCACAGGAUAUGUUUGACCGAUACUUACAGAAGGGUGGUCCACGCGCACAAGCACAUGAGGAUCACCCAUGUAACGA | 20.1 | 60.7 |  |  |

| Sequence | apparent Kd [1] [nM] | apparent Kd [2] [nM] | apparent Kd [3] [nM] | apparent Kd [4] [nM] |
| --- | --- | --- | --- | --- |
| GGAAAACAUGAGGAUCACCCAUGUGAGGAUAUCGAUGUCCACCCACCCGUGCGGGACUCGAGAAGGCACUUGGA |  |  | 44.4 | 148 |
| UUUGGGUGGCUGGAGGAUAUCCUGGUUGUUACAUGAGGAUCACCCAUGUGCCGCGCGGUUCGCGAGGAGAAGGCUGGCGGCCGUU | 147 | 33.6 |  |  |
| UUAUUGGGACAGAAGGGCAUUUACAUGAGGAUCACCCAUGUGUAUAGUUGCAGGAUAUGUAUUACAUGUGAAUCAUCAAAGUGC | 75.5 | 25.5 |  |  |
| AAGCUGCGCCAGAAGGGACCGACAUGAGGAUCACCCAUGUCCACAAGAGUCAGGAUAUGGCGUGGAGGCUCGUUUAUGUCCAAG | 13.1 | 5.44 |  |  |
| AAAUAAAGCAGUGUAUUAAGAUCACAUGAGGAUCACCCAUGUAGAAGGCUCGAGCAAAAUGCUCGAGAGGAUAUGCAACACUGC |  |  | 5.12 | 35 |
| UGGUACUAGGGAGGAUAUGGGAAGAUACAUGAGGAUCACCCAUGUUUAAGAAUGCCUAGAGGCAACUAGAAGGCCCUAGUACCU | 393 | 19.1 |  |  |
| CUAUACAUAUCAGGAUAUCAUCGAGUGGAUUAACACAGUGAUUACAUGAGGAUCACCCAUGUGCUUGAGAAGGGAUUACUAUUU |  |  | 14.6 | 12.9 |
| CGUGUCAUCGAGAAGGCCUCAACAUGAGGAUCACCCAUGUUGUAAUAUGGGAGGAUAUCGAUGAUACAGCUACGUUUCGUAGCU | 18.8 | 5.8 |  |  |
| GAUAGGCGAGGAUAUACAUGAGGAUCACCCAUGUAAGUAAGCCUGGCUGAAACUGAAUGUAGAAGGCGCACAUU |  |  | 18.4 | 45.1 |
| CAGUGCAAUGUAGGAUAUGCUCAGGAUAACUGAGCAGAAGGACAUGAGGAUCACCCAUGUAAAAUGAAAGAUAAUAAAGCACUG |  |  | 16.6 | 49.9 |
| ACUGCAUAGGCAGGAUAUGCAAAAGCAGAUGCAAAGCAUUUGUAAAACACAUGAGGAUCACCCAUGUAGAAGGGCCUGUGCAGU |  |  | 21 | 20.7 |
| GAAGCUCUGCAGCGAUUAGCUACAUGAGGAUCACCCAUGUGGGAGGAUAUACGUCGCUCCGCGGAGUAGAAGGCUUACAUGCGG |  |  | 9.86 | 21.7 |
| GUCAGCUCGUGAGGAUAUACAUAAUAUCAAGAUCACAUGAGGAUCACCCAUGUAGAAGGCACGAGCUGAUAAGCACGAAAGUGC |  |  | 12.1 | 102 |
| AGAACAUGAGGAUCACCCAUGUUAAGGUCGGUAAAUAAGGGUGAGGAUAUGCUUAAAAUAAGGAAGCAGAAGGUGCUUGGUGCA | 183 | 195 |  |  |
| GGAAAACAUGAGGAUCACCCAUGUGAGGAUAUCGAUGUCCACCCUCCCGUGCGGGACUCGAGAAGGCACUUGGA |  |  | 50.9 | 56.4 |
| UACAGACAUGAGGAUCACCCAUGUAAGGAUAUCGGUACUAAUGGUAUAAUCUACUUAGCGAGAAGGUACAGUGU |  |  | 33.9 | 30.5 |
| GGGUAUAUUACAUGAGGAUCACCCAUGUCAGAAAGGGUAAUCAGAAGGUACUAUUAGAGAAAGAGUAAGGAUAUGAUUAUACCC | 176 | 22.8 |  |  |
| UGCUAGUCAGGAUAUACGAACAUGUCGCCAGAUGUCAAGGUACAUGAGGAUCACCCAUGUAGAAGGGACUAGAA |  |  | 39.2 | 107 |
| AAAAGUCGGCAAGGAUAUACAACGGAUUCCCUUGUAGAAGGUGCAGGACAUGAGGAUCACCCAUGUGAUCCGGGUAUAUUGAUG |  |  | 27.8 | 44.8 |
| ACAUGAGGAUCACCCAUGUUAAAUUAGGAUAUUUGACUGCACAUGAGGUUCACCCAUGUUCUACCGAAGAAGGGAUAAAUAAUU | 49 | 50 |  |  |
| GGUGACCUUGUAAGGAUAUCGAAUUUAGAUGAGCACGAGAAGGUACAUGAGGAUCACCCAUGUCUGCGGUAACU |  |  | 50.8 | 102 |
| GUGGUGCAUAUACGUGGAUGUACAUGAGGAUCACCCAUGUAAGAGGAUAUGCGGAUACUAGCUCAGUAGAAGGCUUACAAAUGA |  |  | 9.74 | 9.15 |
| AGCUGUGGCCGAGGAUAUCUGUUUCAUAAAACCGAAAUAUAAUCGGACAUGAGGAUCACCCAUGUAGAGAAGGCGGUCUCAGCA |  |  | 16.6 | 14.9 |
| AAAAAACAUGAGGAUCACCCAUGUAAUAAAACGUCAGGAUAUUGAUUUUAUUAUUUAUUGCAAGAAGGGACAAAAA | 56.5 | 24 |  |  |
| GCACUUAGAGAUUUACCGUUACUAACAUGAGGAUCACCCAUGUAGGAUAUGCUAAUAGUAUUGAAGCAGAAGGACACUAAGUGC |  |  | 5 | 5.18 |
| UAUUUUAACUAAGGAUAUCUAUAAUAAUUUGAAACAUGAGGAUCACCCAUGUUCAUGGGUUUUUAAGAGAAGGUAGAUGAAUAA | 59.8 | 26.1 |  |  |
| CGUGCAUAUGUAGGAUAUGGUUAUCUAUGUCUAGUUACUAGACAUAGAUAACCAGAAGGACAUGAGGAUCACCCAUGUUGCACG |  |  | 12.8 | 24.2 |
